Data from ChEMBL document CHEMBL2086343, “Design, synthesis and antibacterial activity of minor groove binders: the role of non-cationic tail groups” (Eur J Med Chem, 2012).
In brackets after ≈: the same amount, converted by molar mass. Activity calls are given as the source filed them. The rule behind the calls is not given here.

Experiments:
hERG (KCNH2) = hERG (KCNH2) (Homo sapiens, UniProt Q12809); experiment: Displacement of [3H]astemizole from human hERG transfected in HEK293 cells at 10 uM after 1 hr by scintillation counter; type: cell-based; details: HEK293 cells transfected with human hERG, probe [3H]astemizole
Summary of the method: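 Membranes came from hERG-transfected HEK293 cells (grown at 37 °C, 5% CO₂), homogenised and spun at 200,000 g. About 200,000 cells per tube were incubated 1 h at 30 °C with 0.5 nM [³H]astemizole and compound at 10 µM in HEPES pH 7.4 buffer. Non-specific binding was set with 10 µM unlabelled astemizole. Samples were filtered (GF/B) and counted by scintillation. Triplicates, n = 3.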

Staphylococcus aureus = experiment: Antibacterial activity against Staphylococcus aureus; type: functional
Nucleic Acid [1] = experiment: Binding affinity to HexRev DNA at <10 uM after 30 mins by DNase 1 footprinting assay; type: nucleic-acid assay
Summary of the method: (§1)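 DNase I footprinting used 3'-end radiolabelled DNA (<10 nM) in 10 mM Tris-HCl pH 7.5 with 0.1 mM EDTA. It was incubated with ligand for at least 30 min at room temperature, then digested 1 min with about 0.01 units/mL DNase I (with NaCl, MgCl₂, MnCl₂). Fragments were resolved on 8% denaturing polyacrylamide/8 M urea gels and read by phosphorimaging.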

Nucleic Acid [2] = experiment: Binding affinity to 5'GCGATATATGCG3' DNA sequence assessed as change in melting temperature by thermal denaturation assay; type: nucleic-acid assay
Summary of the method: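 Oligonucleotide and its complement at 6×10^-6 M, mixed with MGB at the chosen ratio, in 10 mM PBS pH 7.4 with 50 mM NaCl. Heated 10→80 °C and cooled 80→10 °C at 0.5 °C/min. Absorbance was read at 260 nm, and Tm was taken from the derivative maxima.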

Nucleic Acid [3] = experiment: Binding affinity to HexA DNA at <10 uM after 30 mins by DNase 1 footprinting assay; type: nucleic-acid assay; summary of the method: as §1
Nucleic Acid [4] = experiment: Binding affinity to HexB DNA at <10 uM after 30 mins by DNase 1 footprinting assay; type: nucleic-acid assay

hERG (KCNH2), sequence (Q12809 whole entry): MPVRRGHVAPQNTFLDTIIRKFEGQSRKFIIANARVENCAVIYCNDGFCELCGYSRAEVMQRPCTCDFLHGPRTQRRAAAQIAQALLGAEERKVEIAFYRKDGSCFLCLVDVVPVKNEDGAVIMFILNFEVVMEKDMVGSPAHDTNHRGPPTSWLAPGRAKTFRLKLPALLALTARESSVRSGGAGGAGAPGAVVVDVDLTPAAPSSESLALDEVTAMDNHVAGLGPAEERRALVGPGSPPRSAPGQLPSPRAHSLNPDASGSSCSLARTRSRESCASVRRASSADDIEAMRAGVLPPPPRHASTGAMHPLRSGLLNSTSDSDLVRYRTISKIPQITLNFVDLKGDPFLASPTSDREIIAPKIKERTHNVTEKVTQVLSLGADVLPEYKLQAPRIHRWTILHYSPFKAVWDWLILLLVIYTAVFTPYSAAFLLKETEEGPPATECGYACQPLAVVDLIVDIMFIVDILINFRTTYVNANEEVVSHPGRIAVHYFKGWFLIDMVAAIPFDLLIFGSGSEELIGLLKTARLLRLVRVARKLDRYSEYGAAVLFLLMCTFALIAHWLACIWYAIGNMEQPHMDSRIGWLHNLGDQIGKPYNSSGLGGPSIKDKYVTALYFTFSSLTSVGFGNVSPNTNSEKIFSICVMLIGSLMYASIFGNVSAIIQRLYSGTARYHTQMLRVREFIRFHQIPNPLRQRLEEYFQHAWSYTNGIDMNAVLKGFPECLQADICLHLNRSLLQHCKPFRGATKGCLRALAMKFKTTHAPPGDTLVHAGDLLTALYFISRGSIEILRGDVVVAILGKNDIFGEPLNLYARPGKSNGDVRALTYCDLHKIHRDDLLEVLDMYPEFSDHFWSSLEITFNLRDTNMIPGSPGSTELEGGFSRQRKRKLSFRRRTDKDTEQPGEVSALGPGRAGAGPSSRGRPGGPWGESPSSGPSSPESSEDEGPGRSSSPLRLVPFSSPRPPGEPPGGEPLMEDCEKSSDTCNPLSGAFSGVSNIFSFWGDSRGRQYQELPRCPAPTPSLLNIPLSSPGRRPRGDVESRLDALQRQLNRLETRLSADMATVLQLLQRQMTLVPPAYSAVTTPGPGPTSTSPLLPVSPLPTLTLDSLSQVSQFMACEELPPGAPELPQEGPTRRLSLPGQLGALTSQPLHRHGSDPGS

SMILES: COc1ccc(/C=C/c2ccc(C(=O)Nc3cc(C(=O)Nc4cc(C(=O)NCCN5CCOCC5)n(C)c4)n(C)c3)cn2)cc1
- inhibition at 1 h, 10 µM (hERG (KCNH2)): 58%
- MIC (Staphylococcus aureus): 6.25 µM (≈ 3.82 µg/mL)

SMILES: COc1cccc(/C=C/c2ccc(C(=O)Nc3cc(C(=O)Nc4cc(C(=O)NCCO)n(C)c4)n(C)c3)cc2)c1
- inhibition at 1 h, 10 µM (hERG (KCNH2)): 32%
- MIC (Staphylococcus aureus): inactive

SMILES: Cn1cc(NC(=O)c2cc(NC(=O)c3ccc(/C=C/c4cnc5ccccc5c4)cc3)cn2C)cc1C(=O)NCCN1CCOCC1 [MGB-BP-3]
- inhibition at 1 h, 10 µM (hERG (KCNH2)): 65%
- MIC (Staphylococcus aureus): 0.12 µM (≈ 0.0758 µg/mL)

SMILES: CN/C(=N\C#N)NCCNC(=O)c1cc(NC(=O)c2cc(NC(=O)c3ccc(/C=C/c4cccc(OC)c4)cc3)cn2C)cn1C
- inhibition at 1 h, 10 µM (hERG (KCNH2)): 58%
- MIC (Staphylococcus aureus): inactive

SMILES: CN/C(=C\[N+](=O)[O-])NCCNC(=O)c1cc(NC(=O)c2cc(NC(=O)c3ccc(/C=C/c4cccc(OC)c4)cc3)cn2C)cn1C
- MIC (Staphylococcus aureus): inactive

SMILES: CN/C(=N\C#N)NCCNC(=O)c1cc(NC(=O)c2cc(NC(=O)c3ccc(/C=C/c4cnc5ccccc5c4)cc3)cn2C)cn1C
- inhibition at 1 h, 10 µM (hERG (KCNH2)): 54%
- MIC (Staphylococcus aureus): inactive

SMILES: Cn1cc(NC(=O)c2cc(NC(=O)c3ccc(/C=C/c4cnc5ccccc5c4)cc3)cn2C)cc1C(=O)NCCNC(=O)C(F)(F)F
- inhibition at 1 h, 10 µM (hERG (KCNH2)): 24%
- MIC (Staphylococcus aureus): 12.5 µM (≈ 8.22 µg/mL)

SMILES: COc1cccc(/C=C/c2ccc(C(=O)Nc3cc(C(=O)Nc4cc(C(=O)NCCOC(C)=O)n(C)c4)n(C)c3)cc2)c1
- MIC (Staphylococcus aureus): inactive

SMILES: COc1ccc(/C=C/c2ccc(C(=O)Nc3cc(C(=O)Nc4cc(C(=O)NCCO)n(C)c4)n(C)c3)cn2)cc1
- MIC (Staphylococcus aureus): inactive

SMILES: COc1ccc(/C=C/c2ccc(C(=O)Nc3cc(C(=O)Nc4cc(C(=O)NCCNC(=N)N)n(C)c4)n(C)c3)cn2)cc1
- MIC (Staphylococcus aureus): inactive

SMILES: CN/C(=C\[N+](=O)[O-])NCCNC(=O)c1cc(NC(=O)c2cc(NC(=O)c3ccc(/C=C/c4ccc(OC)cc4)nc3)cn2C)cn1C
- MIC (Staphylococcus aureus): 31 µM (≈ 19.9 µg/mL)

SMILES: Cn1cc(NC(=O)c2cc(NC(=O)c3ccc(/C=C/c4cnc5ccccc5c4)cc3)cn2C)cc1C(=O)NCCNC(=N)N
- Activity (Nucleic Acid [1]): Active
- ΔTm (Nucleic Acid [2]): 29 °C
- Activity (Nucleic Acid [3]): Active
- Activity (Nucleic Acid [4]): Active
- MIC (Staphylococcus aureus): 7.8 µM (≈ 4.71 µg/mL)

SMILES: COc1ccc(/C=C/c2ccc(C(=O)Nc3cc(C(=O)Nc4cc(C(=O)NCCOC(C)=O)n(C)c4)n(C)c3)cn2)cc1
- MIC (Staphylococcus aureus): inactive

SMILES: COc1cccc(/C=C/c2ccc(C(=O)Nc3cc(C(=O)Nc4cc(C(=O)NCCNC(=N)N)n(C)c4)n(C)c3)cc2)c1
- inhibition at 1 h, 10 µM (hERG (KCNH2)): 69%
- MIC (Staphylococcus aureus): 25 µM (≈ 14.6 µg/mL)

SMILES: Cn1cc(NC(=O)c2cc(NC(=O)c3ccc(/C=C/c4cnc5ccccc5c4)cc3)cn2C)cc1C(=O)NCCN
- inhibition at 1 h, 10 µM (hERG (KCNH2)): 55%
- MIC (Staphylococcus aureus): inactive

SMILES: CN/C(=C\[N+](=O)[O-])NCCNC(=O)c1cc(NC(=O)c2cc(NC(=O)c3ccc(/C=C/c4cnc5ccccc5c4)cc3)cn2C)cn1C
- Activity (Nucleic Acid [1]): Active
- ΔTm (Nucleic Acid [2]): 16 °C
- Activity (Nucleic Acid [3]): Active
- inhibition at 1 h, 10 µM (hERG (KCNH2)): 51%
- Activity (Nucleic Acid [4]): Active
- MIC (Staphylococcus aureus): 2.5 µM (≈ 1.65 µg/mL)

SMILES: COc1cccc(/C=C/c2ccc(C(=O)Nc3cc(C(=O)Nc4cc(C(=O)NCCNC(=O)OC(C)(C)C)n(C)c4)n(C)c3)cc2)c1
- inhibition at 1 h, 10 µM (hERG (KCNH2)): 36%
- MIC (Staphylococcus aureus): inactive

SMILES: CN(C)CCCNC(=O)c1cc(NC(=O)c2cc(NC(=O)c3ccc(/C=C/c4cnc5ccccc5c4)cc3)cn2C)cn1C
- inhibition at 1 h, 10 µM (hERG (KCNH2)): 60%
- MIC (Staphylococcus aureus): 25 µM (≈ 15.1 µg/mL)

SMILES: COc1cccc(/C=C/c2ccc(C(=O)Nc3cc(C(=O)Nc4cc(C(=O)NCCN5CCOCC5)n(C)c4)n(C)c3)cc2)c1
- inhibition at 1 h, 10 µM (hERG (KCNH2)): 65%
- MIC (Staphylococcus aureus): 2 µM (≈ 1.22 µg/mL)
